Bioassay records from PubChem.
This is a sample that favours compounds with a hit; in the whole collection about 2.2% have one here.
PPC-1+TRAIL kill: kills PPC-1 cancer cells in the presence of TRAIL. cell killing (% activity), % at 4 µM or 5 µM. PPC-1 cells + TRAIL, ATPLite viability luminescence. AID 1443. 220,000 compounds, 0.41% hits;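 active means cell killing above 50% in the first pass at 4 µM, then a duplicate retest at 5 µM averaging 50% or more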
C8 TRAIL sens: sensitizes caspase-8 expressing cells to TRAIL. NB7+C8 cells + TRAIL, ATPlite viability luminescence. inhibition (viability loss, TRAIL sensitization), % at 10 µM. 360,000 compounds, 1% hits. AID 624354;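 active means compounds causing at least 50% loss of cell viability in the single-dose screen, relative to plate controls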
STAT3 inh: STAT3 signaling inhibition | U3A cells, IL-6 STAT3-luciferase reporter, luminescence; host cell line lacks STAT1 | inhibition, % at 5.5 µM | 190,000 compounds, 0.89% hits;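 active means inhibition above the mean inhibition across all screened compounds plus 3 SD, cut at about 44% in these data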
FLuc inhib CS: inhibits firefly luciferase, flagging false hits in luciferase inhibition screens; AID 1006; inhibition, % at 10 µM; P08659; 200,000 compounds, 1.5% hits; ATPLite firefly luciferase biochemical luminescence, 10 min;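 active means inhibition above about 50% when tested at 10 µM, limit read from the data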
Target sequence (P08659 whole entry, looked up): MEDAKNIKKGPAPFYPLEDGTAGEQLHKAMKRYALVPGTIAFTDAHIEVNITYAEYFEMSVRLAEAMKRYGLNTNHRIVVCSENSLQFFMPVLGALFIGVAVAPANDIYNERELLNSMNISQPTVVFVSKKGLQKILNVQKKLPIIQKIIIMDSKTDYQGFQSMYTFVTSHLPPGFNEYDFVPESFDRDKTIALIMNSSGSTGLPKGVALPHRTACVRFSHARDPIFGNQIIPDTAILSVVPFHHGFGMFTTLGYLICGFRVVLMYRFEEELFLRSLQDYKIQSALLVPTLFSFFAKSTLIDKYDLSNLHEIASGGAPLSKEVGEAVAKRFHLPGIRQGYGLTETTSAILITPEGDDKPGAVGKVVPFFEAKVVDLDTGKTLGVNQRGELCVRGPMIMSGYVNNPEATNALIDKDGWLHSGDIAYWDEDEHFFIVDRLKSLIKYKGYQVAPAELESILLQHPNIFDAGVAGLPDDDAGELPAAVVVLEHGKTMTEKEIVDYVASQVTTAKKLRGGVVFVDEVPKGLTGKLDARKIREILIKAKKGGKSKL
FLuc stim CS: firefly luciferase counter-screen for stimulation assays. ATPlite luciferase biochemical, luminescence, 10 min; 0 = ATP-free wells, 1 = DMSO control. activation factor at 10 µM. P08659. 200,000 tested, under 10 active;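 active means luciferase activation factor, scaled between plate controls, of at least 2 with compound at 10 µM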
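System: Luciferase/luciferin detection reagent, cell-free biochemical luciferase assay | Medium: PBS buffer for ATP | Dosing: Test compounds dosed from 2 mM stocks in 100% DMSO | Timing: 10 min at ambient temperature | Signal: Luminescence measurement of luciferase light output | Evaluation: Luciferase activation, seen as luminescence increase over controls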
HSP90 inh: HSP90 refolding inhibition in rabbit reticulocyte lysate; luciferase refolding luminescence, 3 h; inhibition, % at 5.6 µM; 290,000 compounds, 0.91% hits;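 active means inhibition above the screen-wide mean plus 3 SD, computed separately per campaign, cut at about 16% in these data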;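 further: inhibitors lower the luminescence because luciferase stays unfolded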
Hits are given with their value; . = inactive; / = no result shown.

SMILES	PPC-1+TRAIL kill	C8 TRAIL sens	STAT3 inh	FLuc inhib CS	FLuc stim CS	HSP90 inh
C#Cc1ccc([C@@H]2C=C(C(=O)O)O[C@H](OCc3ccc(CO)cc3)C2)cc1	.	.	/	.	.	16.4
CC(C)C(=O)Nc1cccc(C(=O)OCC(=O)c2ccc(Cl)cc2Cl)c1	.	.	.	53.7	.	.
COc1ccc2c(c1OC)C(=O)OC2Nc1nc(-c2ccc(-c3ccccc3)cc2)cs1 (configuration not stated)	.	62	.	74	.	.
Cc1ccc(C)n1-c1ccc(-c2ccn[nH]2)cc1	.	.	.	.	.	.
Cc1ccnc(SCC(=O)N2CCN(C(c3ccccc3)c3ccccc3)CC2)n1	.	.	.	.	.	16
COc1cc(OC)c2c(=O)cc(-c3ccccc3)oc2c1	.	.	/	58	.	.
CCC(=O)c1cn(CC(=O)Nc2ccc(C)cc2)c2ccccc12	/	.	/	/	/	.
COc1ccccc1C(CCN(Cc1ccccc1)C(C)=O)c1ccco1 (configuration not stated)	.	.	/	/	/	.
COC(=O)c1ccc(COC(=O)c2ccc(CS(=O)(=O)c3ccc(C)cc3)cc2)cc1	.	.	.	.	.	.
CCc1cc2c(=O)c(-c3ccc4c(c3)OCCO4)coc2cc1OS(C)(=O)=O	.	.	.	51.5	.	.
CC1(C(=O)NC2CCCC2)CCC(=O)N1CCCn1ccnc1 (configuration not stated)	/	.	/	/	/	/
C=C1CCCC2OC(CC3=CC4/C(C)=C/CC(C)CC(/C=C(\C)C(O)C5CC(O)C(O)C(CCC(O)/C=C/C(C)=C/CCC6=NCCC(C3)C64C)O5)OC(=O)CC3OC(C(O)C1)C(O)C3O)CC(O)C2O (configuration not stated)	/	.	/	/	/	/
c1ccc(CNc2nc(NCc3ccccc3)c3ccccc3n2)cc1	.	53	/	/	/	.
CCn1c2c(c3cc(Cl)ccc31)CCCC2=O	.	.	.	.	.	64
O=C(COc1ccc2c(-c3ccccc3)cc(=O)oc2c1)NCC(O)c1ccccc1 (configuration not stated)	/	.	/	/	/	.
O=C(Nc1ccc2c(c1)OCCO2)c1ccco1	.	.	.	50.4	.	.
[O-]/[N+](=C/c1ccco1)c1ccccc1	/	.	/	/	/	.
O=[N+]([O-])c1ccc(S(=O)Cc2ccccc2)c([N+](=O)[O-])c1 (configuration not stated)	/	66	/	/	/	/
Cc1ccc(-c2csc(NC(=O)c3cccc(S(=O)(=O)N4CCN(C)CC4)c3)n2)cc1	.	.	.	.	.	.
COc1ccccc1C=NN=C(NN=Cc1ccccc1OC)NN=Cc1ccccc1OC	/	69	/	/	/	/
O=C1[C@H]2[C@@H](/C=C/c3ccccc3)N3C(=O)CN(CC4CC4)C(=O)[C@@]3(Cc3ccccc3)[C@H]2C(=O)N1c1ccccc1	/	54.9	/	/	/	.
C=CCNC(=S)N/N=C/c1ccc(C(F)(F)F)cc1	.	51.0	.	51.7	.	.
Cc1cc(C)c2c(n1)SCC(=O)N2CC(=O)Nc1cccc(Cl)c1	/	.	/	/	/	31.3
Clc1ccc(-c2nc3ccncc3[nH]2)cc1	.	.	.	73	.	.
CCOc1ccccc1C(=O)NC1CCNCC1	/	.	/	/	/	.
SMILES	PPC-1+TRAIL kill	C8 TRAIL sens	STAT3 inh	FLuc inhib CS	FLuc stim CS	HSP90 inh
C/C(Cn1nnc([N+](=O)[O-])n1)=N\NC(=O)c1ccccc1O	.	58.6	/	/	/	.
CC(=N/O)/C(C)=N\NC(=O)c1ccccn1	.	.	.	51	.	.
COc1cccc(OC)c1C(=O)NC(=S)Nc1ccc2c(c1)OCCO2	.	.	.	.	.	.
Cc1ccc(C(=O)Nc2nccc(-c3cccs3)n2)cc1	.	.	.	.	.	.
CCOC(=O)Cc1cc(=O)n2[nH]c(-c3ccc(C)cc3)cc2n1	.	.	.	54	.	.
Cc1cc(Nc2nc(Cl)c(Cl)cc2Cl)n(-c2ccccc2)n1	.	.	.	.	.	26
CC(C)Oc1ccc(Cl)cc1Nc1nc(NCCO)nc(N2CCCC2)n1	/	.	/	/	/	/
O=C(NCc1ccc(Cl)c(Cl)c1)c1cc(C2CCCCN2C(=O)CCc2ccccc2)on1 (configuration not stated)	/	.	/	/	/	/
Cc1ccc(Cn2ncc(Cl)c(Cl)c2=O)cc1	.	91.1	.	.	.	.
CC(C)(CNC(=O)c1cc(Cl)c(O)c(Cl)c1)N1CCCCC1	/	.	/	/	/	.
CS(=O)(=O)c1ccc(Oc2ccc(-c3nnco3)cc2)c([N+](=O)[O-])c1	/	.	/	/	/	.
CCCn1c(=O)c2c(nc3n2CCCN3CCc2ccccc2)n(C)c1=O	/	.	/	/	/	.
CC(=O)NS(=O)(=O)c1ccc(NC(=O)c2ccccn2)cc1	.	.	.	.	.	.
COCCn1cnnc1SCC(=O)Nc1sccc1C(N)=O	.	.	.	.	.	.
Cn1c(=O)n(CCc2ccccc2)c(=O)c2c1nc1n2CCCN1CCc1ccccc1	.	44.7	.	.	.	.
Cc1cccnc1NC(=O)c1sc2ccccc2c1Cl	/	54.1	/	/	/	.
Cn1c2ccccc2c(=O)c2ccc(NCc3ccc4c(c3)OCO4)cc21	/	.	/	/	/	/
O=c1c2cc(-c3ccccc3)sc2nc2n1CCC2	.	/	.	67.9	.	.
CN(C)CCN1C(=O)C2C(C(=O)Nc3cc(Cl)cc(Cl)c3)C3C=CC2(O3)C1C(=O)NC1CCCCC1 (configuration not stated)	/	.	/	/	/	.
Oc1ccc(/C=N/Nc2nc(-c3cccnc3)nc3ccccc23)c(O)c1	.	55.1	/	/	/	.
CC1(C)N=C(N)N=C(N)N1c1ccc(OCC(=O)N2CCOCC2)cc1	/	75	/	/	/	/
Cc1ccccc1-n1c(C)cc(/C=N/NC(=O)c2ccncc2)c1C	.	.	.	55	.	.
O=C(/C=C/c1nc2ccccc2s1)N1CCCCCC1	.	.	.	62	.	.
NS(=O)(=O)c1cccc(NC(=O)COC(=O)CCN2C(=O)c3ccccc3C2=O)c1	/	.	/	/	/	/
CC(C)C(=O)Nc1cccc(-c2cn3ccccc3n2)c1	.	.	.	.	.	16.2
SMILES	PPC-1+TRAIL kill	C8 TRAIL sens	STAT3 inh	FLuc inhib CS	FLuc stim CS	HSP90 inh
N#CC1=C(N)Oc2n[nH]c(-c3cccs3)c2C1c1cccnc1 (configuration not stated)	.	.	.	.	.	.
O=C(c1ccc(OC2CCN(Cc3ccccn3)CC2)cc1)N1CCC[C@H]1CO	/	.	/	/	/	16
O=c1c2ccccc2c(/C=N/c2nnc(Cc3ccccc3)s2)c(O)n1-c1ccc(Cl)cn1	.	.	.	50	.	.
CC[n+]1c(/C=C2\C=C(C)CC(C)C2)sc2ccccc21 (configuration not stated)	.	.	.	.	.	.
Clc1ccc(/C=N/Nc2nnc(Cl)c3ccccc23)cc1	.	.	.	.	.	.
CCN(CC)CCN(C(=O)c1ccc(C(=O)c2ccccc2)cc1)c1nc2cc3c(cc2s1)OCO3	/	.	/	/	/	.
CCN(Cc1nc2cc(OC)c(OC)cc2c(=O)[nH]1)C(=O)c1ccc(S(=O)(=O)N(C)C)cc1	.	.	.	.	.	.
CC(O)(c1ccncc1)c1nc(-c2cccc(C(F)(F)F)c2)cs1 (configuration not stated)	/	.	/	/	/	/
CC(=O)Nc1cccc(-c2cn3ccccc3n2)c1	.	.	.	.	.	.
CC(=O)NC(Cc1ccccc1C)C(=O)NC1CCN(C(=O)c2ccc(C)cc2)CC1 (configuration not stated)	/	.	.	.	.	.
